This is a sample that favours compounds with a hit; in the whole collection about 3.3% have one here.
FGF22 binding – binders of recombinant human FGF22 by thermal shift; SYPRO orange fluorescence; percent of sucrose octasulfate shift, DMSO zero; hit rate 1.5% among 340,000; activity (Tm shift, normalised), % at 9.99 µM; Q9HCT0;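 active = mean Tm shift, scaled 0 neutral to 100 positive control, at about 1.3% or above, every replicate too, limit read from the data; inconclusive = no clear call, values can overlap the other calls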
Target sequence (Q9HCT0 whole entry, looked up): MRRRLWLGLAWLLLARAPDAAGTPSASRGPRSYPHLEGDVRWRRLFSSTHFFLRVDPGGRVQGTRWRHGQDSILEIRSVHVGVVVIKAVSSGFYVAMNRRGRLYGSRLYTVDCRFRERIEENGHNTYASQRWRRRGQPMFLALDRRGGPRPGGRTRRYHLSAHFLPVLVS
E-selectin induc – induces E-selectin expression in human endothelial cells | P16581 | activation, % at 7.58 µM | HUVEC E-selectin immunofluorescence imaging; normalized: neutral wells 0, TNF-alpha wells 100 | hit rate 0.37% among 260,000 | AID 686992;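 active = mean E-selectin-positive cell signal at least 10% of the positive control, reached in at least 60% of replicates, without over 20% cell loss; inconclusive = no rule given, readout overlaps actives, possibly toxicity-flagged; inactive = the rest, including those meeting only one limit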
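assay system = HUVEC, human umbilical vein endothelial cells | input = 3,000 HUVEC seeded per well | medium = EGM-2 growth medium on 0.1% gelatin-coated wells | dosing = one compound dose added by pin transfer | signal = immunofluorescence imaging | read-out basis = % PE-positive cells | control set = TNF-alpha, DMSO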
PglD DTNB – PglD (C. jejuni) enzyme inhibition | purified PglD enzyme, DTNB colorimetric CoA detection | hit rate 0.098% among 360,000 | AID 602405 | inhibition, % at 12.5 µM; in the data active = inhibition above about 16%, passing the limit was not always enough; inconclusive = no clear call, values can overlap the other calls
DENV2 CPE rescue – inhibitors of DENV2 cytopathic effect; DENV2-infected cells, cytopathic effect rescue, plate reader; CPE inhibition, % at 9.99 µM; AID 651640; hit rate 1.7% among 350,000; in the data active = CPE inhibition above about 20%, passing the limit was not always enough; inconclusive = no clear call, values can overlap the other calls; tested in BHK-21 cells
C2C12 statin – suppressors of simvastatin-induced myotoxicity in C2C12 myotubes; ATP luminescence, 48 h; scaled: DMSO 0, geranylgeraniol control 100; rescue of ATP level, % at 7.49 µM; hit rate 0.78% among 330,000; AID 602340;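 active = mean ATP rescue above about 67%, or every replicate alone reaching that limit, limit read from the data, passing the limit was not always enough; inconclusive = no clear call, values can overlap the other calls; inactive = mean under the limit and some replicate under it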;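 note: myotubes were challenged with 10 µM simvastatin during compound exposure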
Xi reactivation – X-chromosome reactivation activator; hit rate 0.055% among 360,000; activation, % at 7.58 µM; XiGFP mouse fibroblasts, % GFP-positive cells imaging, 3 d; cells co-treated with 5-aza-dC sensitizer; scaled so ellipticine positive control = 100%;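 active = mean normalized replicate activation at least 10% and every replicate at or above 10%; inconclusive = only one of the two criteria met; inactive = mean below 10% and not all replicates reach 10%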
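Material: SV40-immortalized XiGFP fibroblast cells, line 68-5-11 | Buffer or medium: DMEM containing 5-aza-dC | Dosing: One concentration, pinned | Times: 3 d treatment, 15 min room-temperature fixation | Controls: Ellipticine 6 µM positive control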
Numbers stand for hits.

How did C[C@@H]1CN([C@H](C)CO)C(=O)c2cc(NC(=O)CCC(F)(F)F)ccc2O[C@@H](C)CCCCO[C@H]1CN(C)C(=O)c1ccccc1 do in these assays?
FGF22 binding: inactive; E-selectin induc: inactive; PglD DTNB: inactive; DENV2 CPE rescue: inactive; Xi reactivation: inactive

Results for CCCNC(=O)N1CC2(CN(C)C2)c2c(n(C)c3cc(OC)ccc23)[C@H]1CO ?
FGF22 binding: inactive; E-selectin induc: inactive; DENV2 CPE rescue: inactive; Xi reactivation: inactive

Results for O=C([C@H]1[C@H](CO)[C@H]2Cn3c(cccc3=O)[C@H]2N1Cc1ccccc1)N1CCCCC1 ?
FGF22 binding: inactive; E-selectin induc: inactive; PglD DTNB: inactive; DENV2 CPE rescue: inactive; C2C12 statin: inactive; Xi reactivation: inactive

What do the screens show for `CC1CN(CCOCCSc2ccccc2)CC(C)O1` (stereo not given)?
FGF22 binding: 43; DENV2 CPE rescue: inactive; Xi reactivation: inactive

How did COc1ccc(NC(=O)c2cc(-c3ccc(F)cc3OC(C)C)n[nH]2)cn1 do in these assays?
FGF22 binding: inactive; E-selectin induc: inactive; PglD DTNB: inactive; DENV2 CPE rescue: inactive; C2C12 statin: inactive; Xi reactivation: inactive

How did Cn1cc(CCNC(=O)CC2C(=O)NCCN2Cc2cccc(Oc3ccccc3)c2)cn1 (stereo not given) do in these assays?
FGF22 binding: 44.0; DENV2 CPE rescue: inactive; Xi reactivation: inactive

How did CC1(C)OC(=O)C2=C(CC(CCc3ccccc3)OC2CCc2ccccc2)O1 (stereo not given) do in these assays?
FGF22 binding: inactive; E-selectin induc: inactive; DENV2 CPE rescue: inactive; Xi reactivation: inactive

How did COc1ccc(C2=NN(C(=O)CSc3nnc(C)n3C)C(c3ccco3)C2)cc1 (stereo not given) do in these assays?
FGF22 binding: 42.9; DENV2 CPE rescue: inactive; Xi reactivation: inactive

Results for COc1ccccc1OCCCCN1CCCCC1 ?
FGF22 binding: inactive; E-selectin induc: inactive; PglD DTNB: inactive; DENV2 CPE rescue: inactive; C2C12 statin: inactive; Xi reactivation: inactive

Results for CCOC(=O)C1=C[C@@H](C(C)C)N(S(=O)(=O)c2ccc([N+](=O)[O-])cc2)[C@H]1c1ccccc1 ?
FGF22 binding: inactive; E-selectin induc: inactive; PglD DTNB: inactive; DENV2 CPE rescue: inconclusive; C2C12 statin: inactive

What do the screens show for `CC1CN(CCOCCSc2ccc(Cl)cc2)CC(C)O1` (stereo not given)?
FGF22 binding: inactive; E-selectin induc: inactive; PglD DTNB: inactive; DENV2 CPE rescue: inactive; C2C12 statin: inactive; Xi reactivation: inactive

What do the screens show for `O=C(C[C@@H]1CC[C@H]2[C@@H](COC[C@@H](O)CN2C(=O)Nc2ccc(Cl)c(Cl)c2)O1)NCc1ccc(Cl)c(Cl)c1`?
FGF22 binding: inactive; E-selectin induc: inactive; PglD DTNB: inactive; DENV2 CPE rescue: inactive; C2C12 statin: inactive; Xi reactivation: inactive

How did Cc1noc(C)c1NC(=O)Nc1ccc2c(c1)C(=O)N(C)[C@@H]1CC[C@@H](CC(=O)N(C)C)O[C@H]1CO2 do in these assays?
FGF22 binding: inactive; E-selectin induc: inactive; PglD DTNB: inactive; DENV2 CPE rescue: inactive; C2C12 statin: inactive; Xi reactivation: inactive

What do the screens show for `COc1ccc(S(=O)(=O)Nc2ccc3c(c2)C(=O)N([C@@H](C)CO)C[C@H](C)[C@H](CN(C)Cc2ccc4c(c2)OCO4)OCCCC[C@@H](C)O3)cc1`?
FGF22 binding: inactive; E-selectin induc: inactive; PglD DTNB: inactive; DENV2 CPE rescue: inactive; C2C12 statin: inactive; Xi reactivation: inactive

Results for Cc1nn(CC(=O)c2cccc(Cl)c2)c(C)c1[N+](=O)[O-] ?
FGF22 binding: 43; E-selectin induc: inactive; DENV2 CPE rescue: inactive; Xi reactivation: inactive

What do the screens show for `CC(C)C#Cc1ccc([C@@H]2[C@H](CO)N3CCCCN(CC4CC4)C[C@@H]23)cc1`?
FGF22 binding: inactive; E-selectin induc: inactive; PglD DTNB: inactive; DENV2 CPE rescue: 22; Xi reactivation: inactive

What do the screens show for `O=C(NNc1cccc(Cl)n1)Nc1ccc(F)cc1`?
FGF22 binding: 43.8; E-selectin induc: inactive; PglD DTNB: inactive; DENV2 CPE rescue: inactive; C2C12 statin: inactive; Xi reactivation: inactive

Results for COc1cccc(CNC(=O)[C@H]2CCCN2C(=O)C2CCCN2C(=O)c2ccc(OC)c(F)c2)c1 (stereo not given in full) ?
FGF22 binding: inactive; E-selectin induc: inactive; DENV2 CPE rescue: 28; Xi reactivation: inactive

Results for O=C(C1CCC1)N1CC[C@@H]2[C@H](CO)Nc3ccc(C#Cc4cccc(F)c4)cc3[C@@H]21 ?
FGF22 binding: inactive; E-selectin induc: 31; PglD DTNB: inactive; DENV2 CPE rescue: inactive; C2C12 statin: inactive; Xi reactivation: inactive

Results for C[C@@H]1CCCCO[C@@H](CN(C)C(=O)C2CCCCC2)[C@H](C)CN([C@@H](C)CO)C(=O)c2cc(NS(C)(=O)=O)ccc2O1 ?
FGF22 binding: inactive; E-selectin induc: inactive; PglD DTNB: inactive; DENV2 CPE rescue: inconclusive; C2C12 statin: inactive; Xi reactivation: inactive

Results for COc1ccc(N2CCN(C(=O)Cc3csc(NC(=O)Nc4ccccc4OC)n3)CC2)cc1 ?
FGF22 binding: inactive; E-selectin induc: inactive; PglD DTNB: inactive; DENV2 CPE rescue: inactive; C2C12 statin: inactive; Xi reactivation: inactive

What do the screens show for `CCN(CC)C(=O)C1CCN(Cc2ccc(OCc3ccccc3)cc2)CC1`?
FGF22 binding: inactive; E-selectin induc: inactive; PglD DTNB: inactive; DENV2 CPE rescue: 27.6; C2C12 statin: inactive; Xi reactivation: inactive

What do the screens show for `CCOC(=O)C1=CCN(S(=O)(=O)c2ccc(F)cc2)C1c1cccc(Cl)c1` (stereo not given)?
FGF22 binding: inactive; E-selectin induc: inactive; PglD DTNB: inactive; DENV2 CPE rescue: 84; C2C12 statin: inactive; Xi reactivation: inactive

Results for Cc1ccc(N2CCN(C(=O)c3ccccc3Br)CC2)c(C)c1 ?
PglD DTNB: inactive; C2C12 statin: 81

What do the screens show for `C[C@H](CO)N1C[C@H](C)[C@@H](CN(C)Cc2ccc(Cl)c(Cl)c2)OCc2cn(nn2)CCCC1=O`?
E-selectin induc: inactive; C2C12 statin: inactive; Xi reactivation: inactive

What do the screens show for `O=C(CC1C(=O)NCCN1Cc1cccc(Oc2ccccc2)c1)NCCc1ccccn1` (stereo not given)?
FGF22 binding: inactive; E-selectin induc: inactive; DENV2 CPE rescue: inactive; Xi reactivation: inactive
